In the library only some 2.9% were active in any assay of this set; here they are far more common.
PGC1a acetyl inh: modulators of PGC1a acetylation; AID 651687; inhibition, % at 15.6 µM; U2OS PGC1a acetylation, AlphaScreen anti-acetyl-lysine; with virally co-expressed GCN5 acetyltransferase; actives 0.17% (n = 350,000);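 active means every replicate shows inhibition of at least 40%; inconclusive means mean inhibition at least 40% but some replicate below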
S100A4 inh HTS: S100A4-myosin IIA interaction inhibition. AID 652163. P26447. actives 0.14% (n = 360,000). S100A4/TAMRA-MyoIIA peptide fluorescence polarization. inhibition, % at 10.7 µM;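 active means mean inhibition of at least 70% across replicates, with every replicate also reaching that level; inconclusive means mean inhibition reaches 70% but some replicates fall short; inactive means mean inhibition below 70%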
Target sequence (P26447 whole entry, looked up): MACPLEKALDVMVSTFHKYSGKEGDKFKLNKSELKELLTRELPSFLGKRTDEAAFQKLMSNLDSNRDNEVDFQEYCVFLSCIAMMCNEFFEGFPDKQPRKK
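Material: human S100A4 monomer with TAMRA-labelled myosin IIA peptide; buffer or medium: HEPES pH 7.2 with CaCl2, KCl, NaCl, DTT, Triton; compound dosing: one concentration per compound; schedule: 5 min incubation before reading; benchmarks: neutral control DMSO, positive control TFP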
Statin myotox sup: suppressors of simvastatin-induced myotoxicity in C2C12 myotubes; ATP luminescence, 48 h; scaled: DMSO 0, geranylgeraniol control 100; rescue of ATP level, % at 7.49 µM; actives 0.78% (n = 330,000);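 active means mean ATP rescue above about 67%, or every replicate alone reaching that limit, limit read from the data, passing the limit was not always enough; inconclusive means no clear call, values can overlap the other calls; inactive means mean under the limit and some replicate under it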;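 further: myotubes were challenged with 10 µM simvastatin during compound exposure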
SIRT5 block: blocks human SIRT5 desuccinylation of peptide; Q9NXA8; inhibition, % at 15 µM; Purified SirT5, succinyl-peptide AMC, trypsin-coupled fluorescence; actives 1.1% (n = 330,000); AID 652115; in the data active means inhibition above about 15%; inconclusive means no clear call, values can overlap the other calls
Target sequence (Q9NXA8 whole entry, looked up): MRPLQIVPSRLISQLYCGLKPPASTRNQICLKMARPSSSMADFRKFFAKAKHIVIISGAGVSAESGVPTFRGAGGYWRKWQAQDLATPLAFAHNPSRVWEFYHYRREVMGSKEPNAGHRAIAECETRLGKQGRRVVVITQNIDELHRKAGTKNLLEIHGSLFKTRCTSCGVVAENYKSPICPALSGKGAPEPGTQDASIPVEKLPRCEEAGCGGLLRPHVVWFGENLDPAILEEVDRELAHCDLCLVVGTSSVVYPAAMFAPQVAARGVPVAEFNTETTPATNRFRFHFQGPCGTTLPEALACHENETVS
DENV2 CPE rescue: inhibitors of DENV2 cytopathic effect; CPE inhibition, % at 9.99 µM; DENV2-infected cells, cytopathic effect rescue, plate reader; actives 1.7% (n = 350,000); in the data active means CPE inhibition above about 20%, passing the limit was not always enough; inconclusive means no clear call, values can overlap the other calls; tested in BHK-21 cells
Of the large screens only hits and unclear results are named; the others gave an inactive call; ! = a repeat was not active.

CN(C)C(=O)C[C@@H]1CC[C@H]2[C@@H](COC[C@@H](O)CN2C(=O)c2ccncc2)O1	none (no result: S100A4 inh HTS, SIRT5 block)
C[C@H]1CCCCO[C@H](CN(C)S(=O)(=O)c2ccc(Cl)cc2)[C@@H](C)CN([C@@H](C)CO)C(=O)c2cc(NC(=O)Cc3ccccc3)ccc2O1	DENV2 CPE rescue 108.7 (no result: Statin myotox sup)
C[C@@H]1CCCCO[C@@H](CN(C)C(=O)c2ccccc2)[C@H](C)CN([C@@H](C)CO)C(=O)c2cc(NS(=O)(=O)c3ccc(Cl)cc3)ccc2O1	none (no result: Statin myotox sup)
Cc1sc2ncnc(N3CCC(C(=O)Nc4ccc(Cl)cc4Cl)CC3)c2c1C	DENV2 CPE rescue 29.6 (no result: PGC1a acetyl inh, Statin myotox sup)
Fc1ccc(CSc2ncnc3nc[nH]c23)cc1	Statin myotox sup 157.9
CC(C)C#Cc1cnc2c(c1)C(=O)N([C@@H](C)CO)C[C@@H](C)[C@@H](CN(C)C(=O)c1ccccc1F)O2	none
Cc1ccc(S(=O)(=O)NNC(=O)c2cccc(O)c2)cc1	none
C[C@@H]1CN([C@@H](C)CO)C(=O)c2cc(NC(=O)CCCN(C)C)ccc2O[C@@H](C)CCCCO[C@@H]1CN(C)C(=O)Cc1ccccc1	DENV2 CPE rescue 64 (no result: Statin myotox sup)
O=C1CN(C(=O)NCC(=O)N[C@H](Cc2ccccc2)C(=O)O)c2ccccc2N1	none
CNC(=O)c1[nH]cnc1C(=O)Nc1ccc(C)cc1	none (no result: PGC1a acetyl inh)
Cc1ccc(CN2CCN(Cc3ccc4c(c3)OCCO4)CC2CCO)cc1 (centres undefined)	none (no result: Statin myotox sup)
COc1ccc(S(=O)(=O)Nc2ccc3c(c2)C(=O)N([C@H](C)CO)C[C@H](C)[C@H](CN(C)Cc2ccccc2)O3)cc1	none
COc1ccc(CN(C)C[C@@H]2Oc3ccc(NC(=O)Nc4ccc(OC)cc4)cc3CC(=O)N([C@@H](C)CO)C[C@H]2C)cc1	none (no result: PGC1a acetyl inh)
NS(=O)(=O)c1ccc(NC(=O)Nc2ccc(S(N)(=O)=O)cc2)cc1	SIRT5 block 15.1 (no result: Statin myotox sup)
CNC(=O)c1cc(Cl)c(OC)c(OC)c1	none (no result: Statin myotox sup)
CC(=O)N1c2ccc(S(=O)(=O)N3CCC(C(=O)Nc4ncccc4C)CC3)cc2CC1C (centres undefined)	S100A4 inh HTS 86
CC(=O)N1CC2(C1)[C@H](c1ccc(-c3ccc(C#N)cc3)cc1)[C@@H](CO)N2C(=O)C1CC1	DENV2 CPE rescue 83.9 (no result: Statin myotox sup)
CCOC(=O)C1(C)CCN1C(=O)c1ccc(Cl)cc1Cl (centres undefined)	none
O=C([C@H]1[C@H](CO)[C@H]2Cn3c(cccc3=O)[C@H]2N1C(=O)CC1CC1)N1CCc2ccccc2C1	none
COc1ccc(NC(=O)Nc2cccc3c2O[C@H](CN(C)S(=O)(=O)c2ccccc2)[C@H](C)CN([C@@H](C)CO)C3=O)cc1	DENV2 CPE rescue 80.1
O=C(CSc1nnc(-c2ccncc2)o1)Nc1ccccc1Cl	none (no result: S100A4 inh HTS, SIRT5 block, DENV2 CPE rescue)
O=C(Cn1ccc2cc(S(=O)(=O)N3CCCCC3)ccc21)NCc1ccccc1F	none
C[C@@H]1CN([C@H](C)CO)S(=O)(=O)c2ccc(C#CC(C)(C)O)cc2O[C@@H]1CN(C)Cc1ccc(F)cc1	none
O=C(c1ccc2c(c1)OCO2)N1CC(=O)N2[C@H](CO)[C@@H](c3ccc(C#CC4CCCC4)cc3)[C@H]2C1	none (no result: Statin myotox sup)
C[C@@H]1CN([C@H](C)CO)C(=O)c2cc(NC(=O)NC3CCCCC3)ccc2O[C@@H](C)CCCCO[C@H]1CN(C)Cc1ccc(C(F)(F)F)cc1	none (no result: Statin myotox sup)
O=C(CCN1C(=O)/C(=C/c2ccccc2)SC1=S)NCCCN1CCOCC1	PGC1a acetyl inh 56.4
CCOC(=O)C1=C(C)C(c2ccccc2O)NC(=O)N1 (centres undefined)	Statin myotox sup 86.6 (no result: S100A4 inh HTS, SIRT5 block, DENV2 CPE rescue)
CC(C)NC(=O)Nc1ccc2c(c1)C(=O)N([C@@H](C)CO)C[C@@H](C)[C@@H](CN(C)S(=O)(=O)c1ccc(Cl)cc1)OCCCC[C@@H](C)O2	none (no result: Statin myotox sup)
N#CC1=C(N)N(c2ccccc2)C(=O)C1	Statin myotox sup 106 (no result: S100A4 inh HTS, SIRT5 block, DENV2 CPE rescue)
COc1ccc(CN(C)C[C@@H]2Oc3c(NC(=O)NC4CCCCC4)cccc3C(=O)N([C@H](C)CO)C[C@@H]2C)cc1	none
C[C@H](NC(=O)c1[nH]cnc1C(=O)Nc1ccccc1)C(=O)OC(C)(C)C	none (no result: PGC1a acetyl inh, SIRT5 block)
CN(CC(=O)Nc1cccc(F)c1)C(=O)CSc1nc2ccccc2s1	DENV2 CPE rescue 61 (no result: PGC1a acetyl inh)
CNC[C@H]1OCCCC[C@H](C)Oc2ccc(NS(=O)(=O)c3cccs3)cc2C(=O)N([C@@H](C)CO)C[C@H]1C	none (no result: Statin myotox sup)
C[C@H](CO)N1C[C@H](C)[C@@H](CN(C)C(=O)NC2CCCCC2)OCCCC[C@H](C)Oc2ccc(NC(=O)Nc3ccc(C(F)(F)F)cc3)cc2C1=O	DENV2 CPE rescue inconclusive (no result: Statin myotox sup)
CC[C@]12c3[nH]c4ccc(Cl)cc4c3CCN1C(=O)[C@@H](CC(=O)NCCC1=CCCCC1)C[C@@H]2C(=O)N1CCN(C(=O)C2CC2)CC1	SIRT5 block 17.8
C[C@H](CO)N1C[C@H](C)[C@H](CN(C)C(=O)NC2CCCCC2)Oc2ccc(NC(=O)Nc3ccccc3)cc2C1=O	SIRT5 block 22
O=C(Nc1cc(F)ccc1F)N1CC(=O)N2[C@@H](CO)[C@H](c3ccc(C#CC4CCCCC4)cc3)[C@@H]2C1	SIRT5 block 18 (no result: Statin myotox sup)
